Results reported in PMC10663723 (RSC Advances, 2023).
Values after ≈ are worked out from the molar mass of the structure shown.

Assays:
[1] = system: cervical cancer cells (HeLa); experiment: MTT cell viability assay, HeLa cells; format: cell-based; conditions: Homo sapiens, 48 h, read-out: EC50, HeLa
In short: (§1)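 Cells plated at 10000/well in DMEM with 10% FBS and incubated 20 h at 37 °C, 5% CO2. Test compound (20 mg mL−1 DMSO stock, diluted in medium) was applied at 0.1–100 μg mL−1 for 48 h; 0.5% final DMSO served as vehicle control. MTT (0.5 mg mL−1) was added for 4 h at 37 °C in the dark, formazan was dissolved in DMSO, and absorbance was read at 570 nm.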

[2] = system: lung cancer cells (A549); experiment: MTT cell viability assay, A549 cells; format: cell-based, human
In short: as §1

[3] = system: triple-negative breast cancer cells (MDA-MB-231); experiment: MTT cell viability assay, MDA-MB-231 cells; format: cell-based, human; conditions: CC50 HFF / EC50 MDA-MB-231
In short: as §1

[4] = MTT cell viability assay, HFF cells; format: cell-based; conditions: human, HFF cells (non-cancer human foreskin fibroblasts)
In short: as §1

EC50 [1]: 1.69 µg/mL (≈ 3.11 µM) | EC50 ([2]; Homo sapiens, A549, 48 h, read-out: EC50, A549): 2.68 µg/mL (≈ 4.93 µM)
SMILES: COc1cccc2c1C(=O)c1c(O)c3c(c(O)c1C2=O)C[C@@](O)(C(=O)CO)C[C@@H]3O[C@H]1C[C@H](N)[C@H](O)[C@H](C)O1 [doxorubicin]
SI (selectivity index) A549 with respect to HFF cells ([2]; CC50 HFF / EC50 A549): 2.83 | SI (selectivity index) MDA-MB-231 with respect to HFF cells [3]: 2.73 | CC50 at 48 h [4]: 8.96 µg/mL (≈ 16.5 µM)
